An excerpt weighted towards active compounds, which were near 11% of everything screened.
M1 antag – antagonists of rat M1 muscarinic receptor. 64,000 compounds, 3.4% hits. Muscarinic acetylcholine receptor M1 (Rattus norvegicus), P08482. CHO-M1 cells, Fluo-4 calcium, ACh EC80 antagonist mode; stronger effect = lower value. B-score at 10 µM;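 active = calcium fluorescence response, raw or row-and-column corrected B-score, differing from the plate sample mean either way at a set confidence level, mostly lower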
Target sequence (P08482 whole entry, looked up): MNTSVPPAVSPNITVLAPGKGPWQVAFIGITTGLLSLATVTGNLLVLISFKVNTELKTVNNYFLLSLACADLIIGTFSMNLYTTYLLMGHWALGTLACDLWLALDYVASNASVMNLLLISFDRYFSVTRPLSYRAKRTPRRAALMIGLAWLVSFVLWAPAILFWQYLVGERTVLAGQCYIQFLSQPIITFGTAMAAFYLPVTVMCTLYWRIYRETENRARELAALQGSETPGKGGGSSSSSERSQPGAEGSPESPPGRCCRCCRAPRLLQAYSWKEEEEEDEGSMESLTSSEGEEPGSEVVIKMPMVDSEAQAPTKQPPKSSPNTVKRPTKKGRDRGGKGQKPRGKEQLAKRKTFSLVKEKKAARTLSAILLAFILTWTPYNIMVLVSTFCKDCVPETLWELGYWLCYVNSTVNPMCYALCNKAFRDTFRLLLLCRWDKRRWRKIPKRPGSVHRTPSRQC
S1P3 ag – human S1P3 receptor agonists, primary screen, cell-based, primary and confirmation, NFAT-BLA reporter. activation, % at 4.5 µM. Sphingosine 1-phosphate receptor 3 (Homo sapiens), Q99500. AID 373, 2006. 60,000 compounds, 0.1% hits. S1P3 NFAT-BLA reporter cells, agonism, FRET ratio; relative to 1 µM S1P, basal subtracted;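 active = activation above the screen-wide mean plus 3 SD, cut at about 4.5% in these data, passing the limit was not always enough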
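Assay system: stable CHO line with human S1P3, Gα16, NFAT-BLA reporter; Detection: FRET β-lactamase substrate fluorescence, excitation 405 nm, 460/535 nm emission ratio, background-subtracted; Read-out: percent activation versus median 1 µM S1P response, basal-subtracted, per plate; Incubation: cells plated overnight, compound 4 h 37 °C, substrate 2 h RT.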
M1 ag – M1 muscarinic receptor agonists, primary screen, CHO-M1 cells, Fluo-4 calcium, agonist mode; B-score at 10 µM; 64,000 compounds, 3% hits; Muscarinic acetylcholine receptor M1; Fluo-4 calcium fluorescence; stronger effect = higher value;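 active = fluorescence rise, raw or as B-score row- and column-corrected plate score, outside the 99.7% band of its plate's samples, either direction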
S1P1 ag-PAM – S1P1 agonists and agonism potentiators, primary screen, cell-based, primary and confirmation screens, CRE-bla reporter. Sphingosine 1-phosphate receptor 1 (Homo sapiens), P21453. S1P1 CRE-bla cells, forskolin, beta-lactamase FRET, potentiator mode; S1P1 agonist co-added at EC20, 2 nM; 100% = saturating reference agonist, 0% = basal. activation, % at 9.5 µM. 56,000 compounds, 0.57% hits. AID 449, 2006;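 active = activation above a cutoff set at the mean activation of all tested compounds plus 3 SD, cut at about 54% in these data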;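 also: forskolin at 4 µM as EC80 and the EC20 agonist is SEW2871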
D1 allo mod – D1 CRE-luciferase signal change, two-sided – cell-based, HEK293 D1, dopamine EC30, D1 allosteric modulator project, primary screen. D(1A) dopamine receptor (Homo sapiens), P21728. dopamine EC30 potentiation; actives deviate in either direction. B-score at 10 µM. 58,000 compounds, 5.9% hits;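 active = luminescence count or its row- and column-corrected plate score outside the 99.7% band of the plate's sample wells, on either side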
M1 antag confirm – rat M1 muscarinic receptor antagonists, confirmation, CHO cells, Fluo-4 calcium, duplicate; 1,700 compounds, 43% hits; ACh EC80 antagonism; stronger effect = lower value; AID 677, 2007; calcium response (max-min fluorescence) at 10 µM; shares compounds with M1 antag;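 active = calcium response below the same-plate mean of wells given acetylcholine alone at its 80%-effect dose, minus 3 SD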
mGluR4 antag – human mGluR4 response to M1 antagonist hits, M1 allosteric modulator project, cell-based, antagonist mode, secondary assay 1; 1,700 compounds, 0.9% hits; fluorescence response (max-min) at 10 µM; AID 678, 2007; shares compounds with M1 antag; CHO-mGluR4 calcium flux, Fluo-4 fluorescence, glutamate EC80; stronger effect = lower value;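 active = fluorescence response below the plate's average for near-maximal glutamate wells, less 3 SD of those wells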;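 also: raw unnormalized fluorescence span taken in the window right after glutamate addition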
Large screens that a line does not name were inactive (follow-up assays come after a bar, where shown).

COC(=O)C(C)Oc1ccc2c3c(c(=O)oc2c1)CCCCC3 (stereo not given)	none
Cc1nnc(SCCn2c(N3CCN(Cc4ccccc4)CC3)nc3c2c(=O)[nH]c(=O)n3C)s1	M1 antag -4.1 | M1 antag confirm inactive | mGluR4 antag inactive
Cn1c(=O)cc(NCc2ccccc2)[nH]c1=O	none (no result: D1 allo mod)
CCN(CC)CCOC(=O)c1c(C)oc2ccc(O)cc12	M1 antag -3.3 | M1 antag confirm 296 | mGluR4 antag inactive
O=C(c1coc2ccccc2c1=O)N1CCN(c2cccc(C(F)(F)F)c2)CC1	M1 antag -8.7 (no result: S1P3 ag, S1P1 ag-PAM) | M1 antag confirm 178 | mGluR4 antag inactive
O=C(CCN1C(=O)C2C3C=CC(C3)C2C1=O)Nc1ccc2c(c1)OCO2 (stereo not given)	M1 antag -2.6 | M1 antag confirm inactive | mGluR4 antag inactive
CCc1ccc(OCc2nnc(SCCN3CCOCC3)n2CC)cc1	M1 antag -3.2 | M1 antag confirm 313 | mGluR4 antag inactive
O=C(CSc1nnc(-c2cccs2)n1-c1ccccc1)N1CCc2ccccc21	M1 antag -3 | M1 antag confirm inactive | mGluR4 antag inactive
CC1CN(c2oc(-c3ccco3)nc2S(=O)(=O)c2ccccc2)CC(C)O1 (stereo not given)	none (no result: D1 allo mod)
CCN(CC)C(=O)CSc1nnc(-c2cc3ccccc3cc2O)n1CC	M1 antag -3.4 | M1 antag confirm inactive | mGluR4 antag inactive
COc1cc2c(cc1OC)C(=NCCC(=O)O)NC(C)(C)C2	none
COc1ccc(/C(O)=C2/C(=O)C(=O)N(CCCN(C)C)C2c2ccc(C)o2)cc1Cl (stereo not given)	none
CCCCC(=O)NCCc1cc2c(OC)ccc(OC)c2[nH]c1=O	none
CCCCn1cnc2c(c1=O)c1nc3ccccc3nc1n2Cc1ccc2c(c1)OCO2	none
O=C(CN1CCOCC1)OCCCC1CCCCC1	M1 antag -3.9 (no result: D1 allo mod) | M1 antag confirm inactive | mGluR4 antag inactive
CN1C(=O)N(C)C2C1NC(=O)N2C (stereo not given)	M1 antag -9.2 | M1 antag confirm inactive | mGluR4 antag inactive
COc1ccc(C(=O)NCC2OCCc3ccccc32)c(O)c1 (stereo not given)	none
CCN1CCN(c2cc(C)c3cc(NC(=O)c4ccncc4)ccc3n2)CC1	none
Cc1ccc(-c2nn(C)c(=O)c3ccccc23)cc1CNC(=O)c1ccco1	none (no result: S1P3 ag, S1P1 ag-PAM, D1 allo mod)
CCOC(=O)N1CCN(S(=O)(=O)c2cc(Cl)c(OC)cc2Cl)CC1	none
O=C(c1ccc2c3c(cccc13)CC2)N1CCN(c2ncccn2)CC1	none (no result: S1P1 ag-PAM)
O=C(Cc1cccs1)Nc1nnc(CCc2ccccc2)s1	none (no result: S1P1 ag-PAM)
COc1ccc(C2C(C(=O)N3CCOCC3)c3ccccc3C(=O)N2c2ccc(OC)cc2)cc1 (stereo not given)	M1 antag -13 | M1 antag confirm inactive | mGluR4 antag inactive
COc1ccc(C2C(C(=O)N3CCN(c4ccccc4)CC3)c3ccccc3C(=O)N2C)cc1OC (stereo not given)	M1 antag -4.4 (no result: S1P3 ag, S1P1 ag-PAM) | M1 antag confirm inactive | mGluR4 antag inactive
COc1ccc(-c2nc(CSCC(=O)N3CCC(C(N)=O)CC3)c(C)o2)cc1OC	none
CCOc1cccc(-c2nnc(SCC(=O)Nc3cc(C)ccc3OC)n2N)c1	none (no result: S1P3 ag, S1P1 ag-PAM)
Nc1c(S(=O)(=O)c2cccs2)c2nc3ccccc3nc2n1/N=C/c1cccc(O)c1	M1 antag -14 | M1 antag confirm inactive | mGluR4 antag inactive

Screens deposited in PubChem BioAssay by several laboratories.
